The values below come from ChEMBL document CHEMBL4028902, “Azetidine and Piperidine Carbamates as Efficient, Covalent Inhibitors of Monoacylglycerol Lipase” (J Med Chem, 2017).

pIC50: −log10 of the molar value.

Data set [1] concerns the target T1, Monoglyceride lipase (Homo sapiens) (UniProt Q99685).
T1 sequence (whole entry): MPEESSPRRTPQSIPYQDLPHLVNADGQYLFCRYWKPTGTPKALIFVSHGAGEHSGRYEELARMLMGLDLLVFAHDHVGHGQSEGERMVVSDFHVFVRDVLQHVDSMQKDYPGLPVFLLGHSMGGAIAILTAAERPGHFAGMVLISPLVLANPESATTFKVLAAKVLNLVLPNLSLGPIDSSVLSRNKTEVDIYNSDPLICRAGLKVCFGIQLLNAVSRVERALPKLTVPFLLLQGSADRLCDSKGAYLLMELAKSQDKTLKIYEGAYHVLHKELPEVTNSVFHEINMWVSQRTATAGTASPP
The experiment in a line: Ratio of Kinact to Ki for human recombinant MAGL using 7-HCA as substrate after 60 mins by fluorescence assay. The method in brief:
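Run as the MAGL 7-HCA assay, but substrate added with no preincubation (T = 0), fluorescence read every minute at decreasing compound concentrations to give progress curves. kobs from each curve; kinact/KI from a plot of kobs against compound concentration.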

Data set [2] has as its target T2, Monoglyceride lipase (Homo sapiens, UniProt Q99685).
T2 sequence (Q99685 whole entry): T1 sequence (whole entry)
The experiment in a line: Inhibition of human recombinant MAGL using 7-HCA as substrate preincubated for 30 mins followed by substrate addition measured after 60 mins by fluorescence assay. The method in brief: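 Reaction started with 7-HCA (5 μM final), run 60 min, fluorescence Ex/Em 340/465. Percent inhibition versus no-compound and full-inhibition controls; IC50 from four-parameter fit.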

The nature of data set [3]: Lipophilicity, log D of the compound. The format is physicochemical. Particulars: octanol/water.
In data set [4] the target is T3, Fatty-acid amide hydrolase 1 (Homo sapiens, UniProt O00519).
T3 sequence (O00519 whole entry): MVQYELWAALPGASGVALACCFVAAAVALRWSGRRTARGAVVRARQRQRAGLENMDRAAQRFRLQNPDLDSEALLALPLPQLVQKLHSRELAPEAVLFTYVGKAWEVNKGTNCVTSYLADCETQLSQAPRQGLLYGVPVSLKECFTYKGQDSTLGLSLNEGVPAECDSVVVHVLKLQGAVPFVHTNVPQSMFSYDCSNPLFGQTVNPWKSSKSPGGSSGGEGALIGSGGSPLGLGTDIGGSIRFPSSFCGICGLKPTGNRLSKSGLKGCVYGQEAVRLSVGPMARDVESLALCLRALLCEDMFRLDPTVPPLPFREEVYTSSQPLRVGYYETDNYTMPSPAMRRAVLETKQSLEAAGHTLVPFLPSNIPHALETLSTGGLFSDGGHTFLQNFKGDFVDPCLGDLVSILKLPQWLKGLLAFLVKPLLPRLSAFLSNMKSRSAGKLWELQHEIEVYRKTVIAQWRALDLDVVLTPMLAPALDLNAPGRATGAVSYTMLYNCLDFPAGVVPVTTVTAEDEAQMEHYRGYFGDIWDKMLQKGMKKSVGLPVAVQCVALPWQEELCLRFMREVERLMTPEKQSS
Description: Inhibition of human recombinant FAAH using arachidonoyl-AMC as substrate preincubated for 30 mins followed by substrate addition measured after 60 mins by fluorescence assay. Summed up: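 Human recombinant FAAH (0.0125 unit final) in 50 mM Tris pH 9.0, 1 mM EDTA, preincubated 30 min at room temperature with compound (final 30 μM–0.3 nM). Arachidonoyl-AMC added (5 μM final), reaction run 60 min, fluorescence Ex/Em 355/460. Percent inhibition versus no-compound and full-inhibition controls.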

By pIC50 is commonly meant the negative decadic logarithm of the IC50, by convention in mol/L. The term logD denotes the decadic logarithm of the distribution of all forms, ionised or not, between an organic phase and buffer at a given pH. Low values mean lower lipophilicity, high ones higher lipophilicity.

As for `Cn1ccc(C2CN(C(=O)OC(C(F)(F)F)C(F)(F)F)C2)n1`, in data set [1], the Ratio was 4050 M⁻¹ s⁻¹. Further, the pIC50 in data set [2] was 7.41; in data set [4], < 4.70. The same compound had a log distribution coefficient (logD) in data set [3] of 2.4.

Take `O=C(OC(C(F)(F)F)C(F)(F)F)N1CC(c2ccnc(N3CCOCC3)n2)C1`: the Ratio in data set [1] is 121000 M⁻¹ s⁻¹. The negative logarithm of the IC50 (pIC50) in data set [2] is 8.72; in data set [4] it was < 4.52. The same compound gave a logD in data set [3] of 3.

In the case of `O=C(OC(C(F)(F)F)C(F)(F)F)N1CC(c2ccn(Cc3ccccc3)n2)C1`, the Ratio in data set [1] was found to be 791000 M⁻¹ s⁻¹. The figures for the negative logarithm of the IC50 (pIC50) in data set [2] and in data set [4] were 9.39 and 6.80, respectively. The compound further returned a pH-dependent lipophilicity (logD) in data set [3] of 4.4.

With `O=C(OC(C(F)(F)F)C(F)(F)F)N1CC(c2nc(-c3ccccc3)no2)C1`, the Ratio in data set [1] was found to be 840000 M⁻¹ s⁻¹. Moreover, the pIC50 is 9.42 in data set [2] and 6.38 in data set [4]. The log distribution coefficient (logD) in data set [3] came out at 4.2.

In the case of `O=C(OC(C(F)(F)F)C(F)(F)F)N1CC(c2ccn(-c3ccc(F)c(F)c3)n2)C1`, the Ratio in data set [1] stood at 978000 M⁻¹ s⁻¹. The pIC50 is 9.74 in data set [2] and 6.17 in data set [4]. The compound also registered a logD in data set [3] of 4.6.

Turning to `O=C(OC(C(F)(F)F)C(F)(F)F)N1CC(N2CCN(c3ncccn3)CC2)C1`, in data set [1], the Ratio amounted to 18000 M⁻¹ s⁻¹. For the same compound, the negative-log IC50 (pIC50) in data set [2] was 8.49; in data set [4], 5.60. The same compound showed a log distribution coefficient (logD) in data set [3] of 2.9.

Turning to `O=C(OC(C(F)(F)F)C(F)(F)F)N1CC(c2ccn(-c3cnccn3)n2)C1`, the Ratio in data set [1] stood at 329000 M⁻¹ s⁻¹. The pIC50 in data set [2] is 9.13; in data set [4] it was 5.96. Also, in data set [3], the logD turned out to be 2.8.

For `O=C(OC(C(F)(F)F)C(F)(F)F)N1CC(c2ccn(C3CCOCC3)n2)C1`, the Ratio in data set [1] came out at 102000 M⁻¹ s⁻¹. Also, the pIC50 in data set [2] was 8.72; in data set [4], 5.03. This compound registered a logD in data set [3] of 3.2.

As for `O=C(OC(C(F)(F)F)C(F)(F)F)N1CC(c2cc(-c3ccccc3)n(-c3ccccc3)n2)C1`, the Ratio in data set [1] was found to be 293000 M⁻¹ s⁻¹. Moreover, the figures for the negative logarithm of the IC50 (pIC50) in data set [2] and in data set [4] were 9.52 and 6.31, respectively. In addition, the pH-dependent lipophilicity (logD) in data set [3] was 5.7.
